# Calb biofilm kill: clotrimazole potentiators killing C. albicans biofilm, primary screen, 4-compound mixtures. C. albicans biofilm persisters + clotrimazole, fluorescence viability; primary screen in compound mixtures of four per well. inhibition, % at 7.6 µM. 120,000 tested, 0.02% active. AID 1242, 2008;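 active = inhibition above 30.3% in the primary screen of four-compound pools, then above 30% when the compound was retested; inconclusive = passed the primary limit but could not be retested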;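 note: compounds exposed to preformed 24 h biofilms for 48 h; 0% = untreated biofilm control and 100% = clotrimazole plus chlorhexidine kill blank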
#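 System: C. albicans CAF4-2 wild-type biofilms; Medium: RPMI/MOPS medium, pH 7.0; Reagent: Clotrimazole, 50 µg/mL; Times: biofilm formation 24 h, compound exposure 48 h, 37 °C; Detection: 2-h Alamar Blue fluorescence, 535/590 nm excitation/emission; Evaluation: percent inhibition of biofilm viability.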
# Pf gamet viab: late stage P. falciparum gametocyte viability inhibitors, primary screen, ATP luminescence, HTS; 150,000 tested, 0.065% active; inhibition, % at 10.9 µM; P. falciparum stage V gametocytes, 24 h;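 active = inhibition above the mean plus 3 SD of compounds within the control limits, set per campaign, cut at about 38% in these data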;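 note: 0% = DMSO wells and 100% = medium only without gametocytes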
# ROMK mod: ROMK potassium channel modulators, primary screen, cell-based, thallium flux, MLSMR library. ATP-sensitive inward rectifier potassium channel 1 (Homo sapiens), P48048. Tet-inducible ROMK, thallium flux fluorescence; actives lie on both sides. B-score at 10 µM. 130,000 tested, 2% active. AID 1918, 2009;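 active = signal ratio slope over the read window, or its plate-corrected B-score, at least 3 SD from the plate mean, either direction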;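 note: B-score of the F/F0 ratio slope over 7 to 12 s after thallium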
# Target sequence (P48048 whole entry, looked up): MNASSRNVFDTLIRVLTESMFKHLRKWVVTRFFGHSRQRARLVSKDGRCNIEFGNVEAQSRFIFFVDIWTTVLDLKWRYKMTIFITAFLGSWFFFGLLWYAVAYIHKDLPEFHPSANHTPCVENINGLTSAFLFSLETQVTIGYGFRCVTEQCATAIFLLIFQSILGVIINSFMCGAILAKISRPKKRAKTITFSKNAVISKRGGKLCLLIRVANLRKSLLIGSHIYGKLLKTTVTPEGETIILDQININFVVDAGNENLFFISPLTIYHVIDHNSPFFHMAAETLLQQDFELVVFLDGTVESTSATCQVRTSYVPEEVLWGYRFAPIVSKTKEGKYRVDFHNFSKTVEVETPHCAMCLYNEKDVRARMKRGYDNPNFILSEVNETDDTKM
# ROMK hit retest: ROMK channel modulator hit retest, confirmation, cell-based, thallium flux, duplicate, resupplied hits; fluorescence ratio; active compounds read low; normalized thallium flux (F/F0 slope) at 10 µM; shares compounds with ROMK mod; 3,000 tested, 54% active;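 active = Flux at 10 µM at least 3 SD below or above vehicle control mean in one or both replicates; inconclusive = no clear call, values can overlap the other calls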
# * = called active by the depositor; ? = inconclusive; · = no result shown; ! = a repeat was not active. The entries come from a sample that favours hits as a whole.
SMILES,Calb biofilm kill,Pf gamet viab,ROMK mod,ROMK hit retest
Cc1ccc(NC(=O)Cc2ncc(C(F)(F)F)cc2Cl)cc1Cl,·,-26,·,0.067*
O=C(CSc1ccc(-c2ccco2)nn1)NC1CCCC1,14,·,·,0.081
CCOCC(=O)N1CCN(c2ccc([N+](=O)[O-])cc2)CC1,14,·,·,·
CCOC(=O)c1c(NC(=O)C2C3C=CC(C3)C2C(=O)O)sc2c1CC(C)CC2 (stereo not drawn),9,1,2.2,·
c1ccc(Cc2nnc(N3CCOCC3)c3ccccc23)cc1,·,·,-1.1,·
Cc1cc(C)n(C(=O)/C=C/c2cccs2)n1,7,-4,·,·
CCn1cc(C(=O)N2CCN(c3ccc(OC)cc3)CC2)c2cc(OC)c(OC)cc2c1=O,4,-5,1.5,·
[N-]=[N+]=NC[C@H](Cc1ccccc1)N1CCN(Cc2ccccc2)CCC1=O,·,6,·,·
N#C/C(=C\c1cccc(O)c1)c1nc2ccccc2o1,34,15,·,·
COc1ccc(CN(C)C2CCCCC2)c(C)c1C,·,·,-4*,0.068*
CCCOc1ccc2c(C)c(CC(=O)OC)c(=O)oc2c1,·,-15,-1,·
CCC1SC2=NC(C)=C(C(=O)OCCOC)C(/C=C/c3ccccc3OC)N2C1=O (stereo not drawn),·,-6,·,0.059*
O=C1c2ccccc2S(=O)(=O)N1CC1CC(c2ccccc2)=NO1 (stereo not drawn),·,·,2.1*,0.068*
CC(C)(C)NC(=O)CN(Cc1cccs1)C(=O)C1COc2ccccc2O1 (stereo not drawn),·,-16,·,·
Fc1ccc(N2CCN(c3ncnc4c3nnn4Cc3ccccc3Cl)CC2)cc1,17,·,-2.7*,0.066*
Cc1ccc(Cn2ccc(=O)c(OCc3ccccc3)c2C)cc1,·,·,-0.29,·
Cc1cccn2c(CN3CCCC(c4ccccc4)C3)c(C(=O)N3CCOCC3)nc12 (stereo not drawn),13,-11,-1,·
COc1ccc(CCNC(=O)C2CCN(C(=O)c3ccc(Br)cc3)CC2)cc1OC,·,0,·,·
COC(=O)c1cc([N+](=O)[O-])c(-n2cncn2)c([N+](=O)[O-])c1,22,-14,-7.8*,0.043*
Clc1ccc(C2=NNC(=NCc3ccccc3)SC2)cc1,15,-4,-0.22,·
CN(C)c1ccnc(Nc2ccccc2)c1C#N,12,11,·,·
COCCNC(=O)C1(S(=O)(=O)c2ccccc2)CC=CC1,·,-7,·,·
COc1ccccc1OCC(=O)Nc1cccc(-c2nnc(-c3ccco3)o2)c1,12,5,·,0.063*
Cc1onc(-c2c(Cl)cccc2Cl)c1C(=O)N/N=C(\N)COc1ccc(Cl)cc1,·,-12,·,·
O=C(CCCN1C(=O)c2cccnc2C1=O)Nc1ccc(Br)cc1,-1,-10,1.4,·
SMILES,Calb biofilm kill,Pf gamet viab,ROMK mod,ROMK hit retest
CCOc1ccc(Cn2c(=O)sc3ccccc32)cc1OC,-23,19,·,·
C=CCn1c(CCC(O)COCCCCC)n[nH]c1=S (stereo not drawn),12,-20,0.58,·
CCC1CC(CSC(=N)N)OC1=O (stereo not drawn),22,0,·,·
Cc1ccc(O)c(C(CC(=O)NC2CCCCC2)c2ccccc2)c1 (stereo not drawn),26,2,0.077,·
Cc1ccc2c(c1)C(=O)C(=O)N2CCCOc1ccccc1,16,-17,3.6*,0.074
COc1ccc(N(CC(=O)NCc2ccccc2)C(=O)Cn2nnc(-c3ccccc3F)n2)cc1OC,4,·,-1.2,·
CC(C)C1CC(CCNCc2ccc3c(c2)OCO3)(c2ccccc2)CCO1 (stereo not drawn),18,18,-2.9*,0.055*
CC(Oc1cccc(Cl)c1)C(=O)NCc1ccc(S(N)(=O)=O)cc1 (stereo not drawn),8,18,0.43,·
CCN(CC)S(=O)(=O)c1ccc(OC)c(NC(=O)CSc2cc(C)ccc2C)c1,13,-7,-3.2*,0.057*
CCOC(=O)c1ccc(N2N=C(C)/C(=C/C=C/c3ccco3)C2=O)cc1,-1,-22,0.42,·
CCc1ccc(/C=C2\Oc3cc(OS(C)(=O)=O)ccc3C2=O)cc1,18,2,·,·
COc1nc(Cl)cn(-c2ccc(C)cc2)c1=O,14,·,·,·
CCN1C(=C(C#N)C#N)C=Cc2cc(C)ccc21,19,-11,-0.52,·
COc1cc(C2C(C#N)=C(N)Oc3cc(O)ccc32)cc2c1OCO2 (stereo not drawn),·,-6,0.9,·
Cc1ccc(NC(=O)CCC(=O)NNC(=S)Nc2ccccc2)c(C)c1,6,·,·,·
CN(C)c1ccnc2c[cH-]cc12.[Fe].c1ccc(-[c-]2[c-](-c3ccccc3)[c-](-c3ccccc3)[c-](-c3ccccc3)[c-]2-c2ccccc2)cc1 (stereo not drawn),15,11,·,0.066*
COc1ccc(C(=O)Nc2ccc(C(=O)NCCc3ccc(OC)c(OC)c3)cc2)cc1,1,24,3.2*,0.073
COc1ccc(C(=O)NCc2nnc(SCC(=O)Nc3nc4ccc(C)cc4s3)o2)cc1OC,9,2,0.38,·
CCCC(=Nc1ccccc1OC)C1=C(O)CC(c2ccccc2)CC1=O (stereo not drawn),17,-14,0.51,·
CC(=O)c1ccc(O)c(CSC2=NCCS2)c1,5,4,0.28,·
CCCCCCCC1CC(CSC(=N)N)OC1=O (stereo not drawn),·,-11,-5*,0.058*
CC1CC(N(C(=O)C2CC2)c2ccccc2)c2ccccc2N1C(=O)C1CC1 (stereo not drawn),·,17,-3.4*,0.058*
Fc1ccc(C2=NNC(=NCc3ccccc3)SC2)cc1F,20,26,-3*,?
CCCn1c(=O)n(C)c(=O)c2c(SCC(=O)NC34CC5CC(CC(C5)C3)C4)nc(CC(C)C)nc21,8,20,·,·
O=C(CNc1c(Br)cc(Br)cc1Br)NN=C1CCCCC1,10,·,·,·
SMILES,Calb biofilm kill,Pf gamet viab,ROMK mod,ROMK hit retest
CCOc1ccc(CNCCNC(=O)c2nonc2N)cc1,12,11,-0.00033,·
CCNC(=O)/C(C#N)=C/c1c(N(Cc2ccccc2)Cc2ccccc2)nc2ccccn2c1=O,11,9,·,·
CC1CCN(CCCCOc2ccc(Br)cc2)CC1,9,·,-1.3,?
O=Cc1ccccc1Oc1nc(N2CCOCC2)nc(N2CCOCC2)n1,20,-12,-1.3,·
Cc1cc(NC(=O)C2CCCN2C(=O)Nc2c(C)cccc2C)ccc1-n1cnnn1 (stereo not drawn),12,·,-1.1,·
Cc1ccccc1OCc1n(CC(=O)OC2CC(C)CCC2C(C)C)c2ccccc2[n+]1C (stereo not drawn),34*!,·,·,0.042*
Cc1ccc(NCc2nnc(SCC(=O)NCc3ccco3)n2CC2CCCO2)c(C)c1 (stereo not drawn),·,·,0.035,·
CCCn1ncc(/C=N/O)c1C,27,4,·,·
CCCN1C(=O)/C(=C\C=C2/Sc3ccccc3N2CC)SC1=S,8,·,0.99,·
COc1cc(NCCCC(C)N)c2ncccc2c1 (stereo not drawn),·,·,-1.5,·
